Screening results from PubChem BioAssay.
This is one part of a sample in which hits are shown more often than they occur.
NALP3 yeast inh – NALP3 inflammasome inhibitors in reconstituted yeast, primary screen, luminescence, uHTS; Yeast reconstituted NLRP3/ASC/caspase-1, beta-gal luminescence, 24 h; inhibition, % at 10 µM; 330,000 compounds, 0.39% hits;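 active = inhibition of 50% or more; inactive = inhibition below 50%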;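 also: plate controls were induced DMSO wells for no effect and uninduced yeast grown without galactose for full effect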
T cruzi inh – inhibitors of intracellular T. cruzi growth, primary screen, luminescence, NIH3T3 host cells. T. cruzi beta-gal in NIH3T3, 90 h. inhibition, % (concentration not given with the values). 300,000 compounds, 1.4% hits;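 active = mean inhibition across valid replicates above about 55%, limit read from the data; inconclusive = mean below that limit but half or more replicates reach it; inactive = mean below it, under half of replicates reach it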;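 also: signal also drops with host cell toxicity which is not excluded here; 0% = plate median of DMSO wells and 100% = zero luminescence signal; higher percent means less beta-gal luminescence so fewer parasites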
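Read-out: Parasite load inhibition, % | Test system: Mouse NIH/3T3 fibroblasts infected with β-gal-expressing T. cruzi Tulahuen C4 | Amount: 5,000 cells/well | Medium: DMEM, 2% fetal bovine serum | Signal: GalScreen β-gal luminescence, detergent lysis, 60 min | Timing: 3 h attach, ≥90 h co-culture | Also added: Tulahuen C4 trypomastigotes, 5000/well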
PolyA inhibitor – polyadenylation inhibitors in yeast reporter cells, primary screen, luminescence, S. cerevisiae; S. cerevisiae SKY197-pL101 polyadenylation reporter, beta-gal luminescence; efflux-impaired pdr1/pdr3 knockout yeast; score 100 = 6 SD above DMSO; activity score, % at 12 µM; 300,000 compounds, 0.02% hits; AID 1875, 2009;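 active = lowest replicate activity score at least 50, where 100 means six control SD above control mean; inconclusive = lowest score under 50 but half or more replicates reach 50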;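 also: yeast exposed to compound for 9 h at 30 °C; higher score means more reporter readthrough which indicates perturbed polyadenylation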
Calb FLC – C. albicans growth inhibition with fluconazole, primary screen, CaCi-2 strain, Alamar Blue fluorescence. 300,000 compounds, 0.57% hits. C. albicans CaCi-2 + fluconazole, 48 h. growth inhibition, % (concentration not given with the values);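 active = growth inhibition above about 58% in most replicates, limit read from the data, passing the limit was not always enough; inconclusive = exactly half the replicates above a set limit; inactive = most replicates below a set limit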;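 also: all wells also contain fluconazole at 8 µg/ml as a sub-toxic cotreatment; 0% = median of DMSO wells and 100% = median of geldanamycin control wells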
Lmaj promast – Leishmania major promastigote growth inhibition, primary screen; Leishmania major promastigotes, resazurin fluorescence viability; inhibition, % at 10 µM; 200,000 compounds, 9% hits; AID 1063, 2008; in the data active = inhibition above about 50%;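 also: promastigotes grown with compound for 44 hours at 28 °C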
NALP1 inh – NALP1 inflammasome inhibitors in reconstituted yeast, colorimetric, S. cerevisiae, triplicate retest; S. cerevisiae NALP1/ASC/caspase-1 growth, X-gal OD620, 72 h; inhibition, % at 10 µM; 280,000 compounds, 0.61% hits; AID 2071, 2009; in the data active = inhibition mostly above about 24%, no sharp cut-off; inactive = mostly below about 32%
Active calls of the source: *; ? = inconclusive; . = no result shown.

SMILES	NALP3 yeast inh	T cruzi inh	PolyA inhibitor	Calb FLC	Lmaj promast	NALP1 inh
CC1CC(C)CN(C(=O)c2ccc3c(c2NCCO)C(=O)c2ccccc2C3=O)C1 (configuration not stated)	3.7	4.6	-10.6	31.0	99.3*	-9.3
NC(=O)Nc1ccc(Nc2ccccc2)cc1	9.5	-0.1	19.9	-1.9	.	8.0
c1ccc(COc2cccc(CNCc3cccnc3)c2)cc1	14.3	61.5*	1.4	-9.4	98.2*	30.0
OCCNCc1cc(Br)ccc1OCc1ccc(Cl)cc1Cl	.	15.7	-1.3	3.6	100.6*	23.4
c1ccc2c(N3CCOCC3)nc(-c3ccncc3)nc2c1	25.9	14.0	-4.9	3.4	91.8*	15.0
COc1ccc(-c2nnc(SCC(=O)NC3CCCCC3)n2N)cc1	6.5	.	.	.	.	.
CN1CCN(c2nc(-c3cccc([N+](=O)[O-])c3)nc3ccccc23)CC1	30.4	42.2	22.4	-22.2	.	39.3*
CN(CC1COc2ccccc2O1)C(=O)CSc1nncs1 (configuration not stated)	11.7	.	.	.	.	.
COc1ccc(NC(=S)N2CCN(CCN=CC3=C(O)CC(c4ccccc4)CC3=O)CC2)cc1 (configuration not stated)	7.4	9.4	-9.7	-8.0	53.3*	22.7
O=[N+]([O-])c1cccc2c(N3CCCC3)ccnc12	36.4	50.8	-3.0	11.2	88.0*	-2.6
COCc1cc(CN2CCN(C)CC2)c(O)c2ncccc12	2.0	32.1	-20.7	107.5*	100.4*	-3.2
CC(=O)NC(NC(=S)Nc1cccc(Br)c1)C(Cl)(Cl)Cl (configuration not stated)	8.8	-2.6	-10.6	-3.2	.	18.5
Oc1ccc(/C=N/Nc2cc(N3CCCC3)nc(N3CCCC3)n2)cc1O	8.6	-14.3	-5.8	-1.2	99.0*	-45.4
COc1ccc(S(=O)(=O)NNC(=O)c2ccccc2-n2cccc2)cc1	24.4	-10.4	17.2	7.9	-13.9	36.2*
CCCCCCCCCCOC(=O)Cn1c(COc2ccc(Cl)cc2)[n+](C)c2ccccc21	18.1	48.4	-32.9	?	.	60.6*
COc1cccc(-c2nnc3n2N=C(c2cc(OC)ccc2OC)CS3)c1	-0.7	12.9	-13.8	25.2	26.6	19.7
C=CCn1c(SCC(=O)NC2CC2)nc2sc(CC)cc2c1=O	11.7	14.1	21.4	57.0	57.9*	19.0
O=C(Nc1ccncc1)c1cc(S(=O)(=O)N2CCCC2)ccc1Cl	7.1	.	.	.	.	.
Cc1ccc(C)c(OCCCNCc2ccccc2)c1	37.5	19.4	-35.7	-0.9	.	8.2
C/C(=N\NC(=O)c1ccccn1)c1ccc(C(=O)O)s1	8.2	-29.7	3.5	31.0	-5.6	0.4
S=c1sc2c(N3CCN(Cc4ccccc4)CC3)ncnc2n1-c1ccccc1	0.5	0.5	4.7	-2.1	-2.4	5.2
CC(C)OCCCNc1ncnc2c1[nH]c1ccccc12	3.5	31.9	-2.1	5.9	70.2*	-22.8
c1ccc(-c2nc3ccccn3c2NC2CCCC2)nc1	25.9	-13.3	3.2	-3.4	100.3*	-13.1
O=C(CN1CCCCCC1)Nc1ccc(Oc2ccccc2)cc1	34.3	27.0	10.3	-11.2	62.2*	3.9
COc1ccc(/C=N/NC(=O)c2ccc(CN3c4cccc5cccc(c45)S3(=O)=O)cc2)cc1	-2.3	-16.4	-2.0	11.2	82.2*	20.8
CCOCCCNC(=S)Nc1ccc2nc3n(c(=O)c2c1)CCCCC3	11.8	-6.3	-10.8	-6.1	7.9	-9.6
Cc1cccc(/C(N)=N/OC(=O)CCCc2ccccc2)c1	20.7	8.4	-3.2	-6.6	.	-0.1
C/C(=N/Nc1ccc(C)cc1)C1(C)N(O)C(C)(C)C(c2ccco2)=[N+]1[O-] (configuration not stated)	22.7	-5.6	26.0	111.9*	1.5	2.5
COc1ccc(/C=C/C(=O)c2ccncc2)c2ccccc12	14.0	-27.5	-0.1	34.5	97.5*	37.6
